Screens (PubChem)
RGS4 inh – human RGS4 inhibition | 310,000 compounds, 0.45% hits | P49798 | B-score at 10 µM | HEK293 M3R/RGS4 inducible, Fluo-4 calcium flux; active compounds read high; triggered by carbachol at its EC20;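 active = B-score, a plate-corrected calcium signal, over three deviations above library mean, with baseline fluorescence within five deviations of library mean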;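 note: RGS4 expression induced by doxycycline in cells with stable M3 receptor; B-score is computed from the integrated fluorescence ratio over baseline after carbachol; higher B-score means a larger calcium signal and so more RGS4 inhibition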
Target sequence (P49798 whole entry, looked up): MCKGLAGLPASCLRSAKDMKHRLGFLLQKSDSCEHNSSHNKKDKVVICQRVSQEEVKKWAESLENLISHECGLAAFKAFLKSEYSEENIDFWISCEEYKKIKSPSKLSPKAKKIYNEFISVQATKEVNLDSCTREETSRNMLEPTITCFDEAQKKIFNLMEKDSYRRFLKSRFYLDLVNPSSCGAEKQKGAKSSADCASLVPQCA
RGS4 pot – potentiators or activators of RGS4. HEK293 M3R/inducible RGS4, carbachol calcium flux Fluo4; active compounds read low. B-score at 10 µM. 310,000 compounds, 0.92% hits. AID 463111;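 active = B-score of the integrated calcium signal more than 4 SD below the library mean, with starting fluorescence not abnormally high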;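 note: negative B-score means reduced calcium response which marks RGS4 activation or potentiation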
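Also added: carbachol at ECmax as muscarinic agonist stimulus; Assay system: HEK293 cells with stable M3R and inducible RGS4; Timing: overnight RGS4 induction, 30 min dye load 37 °C, 20 min compound RT; Measured by: Fluo4-AM (2 µM) calcium-flux fluorescence, kinetic read.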
MrgX1 antag – antagonists of human MrgX1 receptor; Q96LB2; B-score at 10 µM; MRGX1-HEK293 calcium flux, Fluo-4, BAM8-22 antagonism; active compounds read low; 310,000 compounds, 1.3% hits;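 active = calcium-response B-score plate-corrected more than 3 library SD below zero, starting fluorescence within 5 deviations, no agonist response on first addition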;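 note: peak minus trough fluorescence over baseline after final BAM8-22 challenge near maximal dose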
Target sequence (Q96LB2 whole entry, looked up): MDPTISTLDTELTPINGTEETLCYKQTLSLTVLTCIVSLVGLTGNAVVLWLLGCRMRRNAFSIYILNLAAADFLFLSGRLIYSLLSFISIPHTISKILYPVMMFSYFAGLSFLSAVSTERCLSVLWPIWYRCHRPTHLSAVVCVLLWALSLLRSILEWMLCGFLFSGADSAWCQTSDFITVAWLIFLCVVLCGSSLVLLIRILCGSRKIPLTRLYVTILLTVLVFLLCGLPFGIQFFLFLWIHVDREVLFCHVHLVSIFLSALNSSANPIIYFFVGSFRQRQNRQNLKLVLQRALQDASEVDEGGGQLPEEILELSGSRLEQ
MrgX1 PAM – allosterically activates human MrgX1 receptor signaling; Q96LB2; MrgX1-HEK293, Fluo-4 calcium flux, FDSS; active compounds read high; 310,000 compounds, 0.63% hits; AID 588675; B-score at 10 µM;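 active = plate-corrected calcium response at least 3 library SD above typical, normal starting fluorescence, not activating the receptor alone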;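 note: compound read alongside a low EC10 to EC30 dose of BAM8-22 agonist; peak minus trough fluorescence over baseline measured at the second addition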
MrgX1 ag – agonists of human MrgX1 receptor; 310,000 compounds, 0.44% hits; MrgX1-HEK293 cells, Fluo-4 calcium fluorescence, agonist mode; active compounds read high; Q96LB2; B-score at 10 µM;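 active = calcium response B-score plate-corrected fluorescence ratio at least 3 library SD, with starting fluorescence B-score inside 5 SD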
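Material: HEK293 cells stably expressing human MrgX1 receptor | Quantity: 15,000 cells per well | Times: Cells plated overnight, dye loaded 0.5 h 37 °C, 0.5 h room temperature | Measured by: Kinetic Fluo-4 NW fluorescence of intracellular calcium | Control set: Positive and negative controls per plate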
MrgX1 PAM conf – reconfirmed allosteric activator of human MrgX1 receptor | shares compounds with MrgX1 PAM | MrgX1-HEK293, Fluo-4 calcium fluorescence, FDSS | activation (ratio percentage), % at 10 µM | 1,200 compounds, 13% hits;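 active = ratio at least 3 SD above the weak peptide control, stable starting fluorescence, no direct agonism earlier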;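 note: compound followed by low BAM8-22 agonist challenge near EC20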
HEK293 Ca flux – counter-screen for MrgX1 antagonists: effect in parental HEK293 cells | shares compounds with MrgX1 antag | Fluo-4 calcium fluorescence, FDSS | fluorescence ratio F(max-min)/F0 at 10 µM | 4,000 compounds, 2% hits;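 active = duplicate-averaged calcium fluorescence ratio at least three times the standard deviation of buffer wells, a nonspecific response in parental cells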
HEK293 Ca counter – MrgX1 allosteric activator counter-screen hit in parental HEK293 cells. shares compounds with MrgX1 antag. parental HEK293 calcium flux, Fluo-4 fluorescence ratio; active compounds read high. fluorescence ratio F(max-min)/F0 at 10 µM. 4,000 compounds, 0.4% hits. AID 624114;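 active = calcium fluorescence ratio, averaged over duplicates, at least 3 SD of the buffer-well ratio, meaning a nonspecific response in receptor-free cells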;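 note: untransfected parental HEK293 lacking MrgX1 used as counterscreen for MrgX1 allosteric activators; fluorescence change taken during the second addition on a kinetic imager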
HEK293 Ca cntr2 – counter-screen for MrgX1 activators: effect in parental HEK293 cells; shares compounds with MrgX1 antag; Fluo-4 calcium fluorescence (FDSS); active compounds read high; fluorescence ratio F(max-min)/F0 at 10 µM; 4,000 compounds, 8.7% hits; AID 624115;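 active = calcium fluorescence ratio at least three times the spread of buffer wells, meaning a non-specific response in parental cells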
Large screens that a line does not name were inactive (follow-up assays come after a bar, where shown). The list is not random: actives were taken first. Their share in the collection is about 3.5%.

CCN1C=C(C(=O)OC)C(c2cccc(OC)c2OC)C(C(=O)OC)=C1	none
CN(C)c1ccc(/C=C(/NC(=O)c2ccccc2Cl)C(=O)NCCN2CCOCC2)cc1	none
O=C(c1ccncc1)c1ccc(N2CCN(C3CC(=O)N(Cc4cccs4)C3=O)CC2)cc1 (stereo not given)	MrgX1 PAM 6.9 | MrgX1 PAM conf inactive | HEK293 Ca flux inactive | HEK293 Ca counter inactive | HEK293 Ca cntr2 inactive
COc1ccc(Br)cc1C(=O)Nc1ccc(Cc2ccncc2)cc1	none
CCOC(=O)c1sc(NC(=O)c2ccccc2C(=O)O)c(C(=O)OCC)c1C	MrgX1 PAM 13.1 | MrgX1 PAM conf inactive | HEK293 Ca flux inactive | HEK293 Ca counter inactive | HEK293 Ca cntr2 inactive
OCC1CCCN(c2ncnc3scc(-c4ccccc4)c23)C1 (stereo not given)	MrgX1 PAM 6.5 | MrgX1 PAM conf inactive | HEK293 Ca flux inactive | HEK293 Ca counter inactive | HEK293 Ca cntr2 inactive
S=c1[nH]nc(-c2cccc(Cl)c2)n1Cc1ccccc1	none
CNC(=O)[C@H]1O[C@@H](n2cnc3c(NCc4cccc(I)c4)ncnc32)[C@H](O)[C@@H]1O	MrgX1 PAM 10 (no result: RGS4 inh, RGS4 pot) | MrgX1 PAM conf inactive | HEK293 Ca flux inactive | HEK293 Ca counter inactive | HEK293 Ca cntr2 inactive
Nc1nc(Br)c2c(F)cccc2c1-c1ccc(Cl)cc1	MrgX1 PAM 8.3 | MrgX1 PAM conf inactive | HEK293 Ca flux inactive | HEK293 Ca counter inactive | HEK293 Ca cntr2 inactive
COc1ccc(NC(=O)CN2C(=O)COc3ccc(S(=O)(=O)N4CCCCCC4)cc32)cc1	none
Cc1cc(C)c(C#N)c(SCC(=O)Nc2nonc2N)n1	none
O=C(c1ccccc1-c1ccccc1)N1CCCC1	none
Cc1ccc(S(=O)(=O)c2c(C)nn(C(C)(C)C)c2OC(=O)C(C)C)cc1	MrgX1 PAM 12 | MrgX1 PAM conf inactive | HEK293 Ca flux inactive | HEK293 Ca counter inactive | HEK293 Ca cntr2 inactive
Cc1ccc(NC(=O)CN(c2ccc(Cl)cc2)S(=O)(=O)c2cc([N+](=O)[O-])ccc2Cl)c(C)c1	none
CCc1nonc1NC(=O)COc1ccc(Cl)c(C)c1	MrgX1 PAM 12 | MrgX1 PAM conf inactive | HEK293 Ca flux inactive | HEK293 Ca counter inactive | HEK293 Ca cntr2 inactive
Cc1nc2c(oc3ccc(Cl)cc32)c(=O)[nH]1	none
Cc1ccc(CN2C(=O)C3CCCN3c3ccc(C#N)cc32)cc1 (stereo not given)	none
Cc1ccccc1Oc1ncnc2oc(-c3ccccc3)cc12	MrgX1 PAM 18 | MrgX1 PAM conf 44% | HEK293 Ca flux inactive | HEK293 Ca counter inactive | HEK293 Ca cntr2 inactive
O=C(CSc1nnc(CNC(=O)c2ccccc2F)o1)NC1CCCCC1	MrgX1 PAM 6.5 | MrgX1 PAM conf inactive | HEK293 Ca flux inactive | HEK293 Ca counter inactive | HEK293 Ca cntr2 inactive
Cc1cc(NC2CCCC2)n2ncc(-c3ccccc3)c2n1	none
Cc1ccc(NC(=O)c2ccc(NS(=O)(=O)c3c(C)noc3C)cc2)cc1C	MrgX1 PAM 13 | MrgX1 PAM conf 2.3% | HEK293 Ca flux inactive | HEK293 Ca counter inactive | HEK293 Ca cntr2 inactive
O=C(CCl)Nc1cccc(Oc2ccccc2)c1	MrgX1 PAM 13 | MrgX1 PAM conf inactive | HEK293 Ca flux inactive | HEK293 Ca counter inactive | HEK293 Ca cntr2 48
O=C(c1ccc(Cl)cc1)C1CCCN(Cc2cccn2-c2cccnc2)C1 (stereo not given)	MrgX1 PAM 7.5 | MrgX1 PAM conf inactive | HEK293 Ca flux inactive | HEK293 Ca counter inactive | HEK293 Ca cntr2 inactive
CNS(=O)(=O)c1ccc(CCC(=O)N2CCN(c3ccccc3OC)CC2)cc1	MrgX1 PAM 11 | MrgX1 PAM conf inactive | HEK293 Ca flux inactive | HEK293 Ca counter inactive | HEK293 Ca cntr2 inactive
COc1ccc(CN(C)C2c3ccccc3-c3ccccc32)cc1	none
CCOC(=O)c1ccc(NC(=O)C2CC3CCC2C3)cc1 (stereo not given)	MrgX1 PAM 7.53 | MrgX1 PAM conf inactive | HEK293 Ca flux inactive | HEK293 Ca counter inactive | HEK293 Ca cntr2 inactive
O=C(CN(C(=O)CNC(=O)c1cccs1)c1ccccc1)NC1CCCCC1	MrgX1 PAM 37 | MrgX1 PAM conf inactive | HEK293 Ca flux inactive | HEK293 Ca counter inactive | HEK293 Ca cntr2 inactive
CCc1ccccc1N(C(=O)Cn1nnc2ccccc21)C(C(=O)NCCOC)c1ccco1 (stereo not given)	none
CCc1cccc(CC)c1NC(=S)Nc1cccc(Cl)c1Cl	MrgX1 PAM 25 | MrgX1 PAM conf inactive | HEK293 Ca flux inactive | HEK293 Ca counter inactive | HEK293 Ca cntr2 inactive
C=C(C)Cn1c(-c2ccc(OC)cc2)nc2ccccc21	MrgX1 PAM 6.98 | MrgX1 PAM conf inactive | HEK293 Ca flux inactive | HEK293 Ca counter inactive | HEK293 Ca cntr2 inactive
CCN1C(=O)CSC1=NC1C2CC3CC(C2)CC1C3 (stereo not given)	MrgX1 PAM 14 | MrgX1 PAM conf inactive | HEK293 Ca flux inactive | HEK293 Ca counter inactive | HEK293 Ca cntr2 inactive
O=C(NCc1ccncc1)c1cccc(S(=O)(=O)Nc2ccc(SC(F)F)cc2)c1	none
COC(=O)Cn1ncc2c3ccccc3n(Cc3ccccc3)c2c1=O	none
O=C(CCC1CCN(Cc2ccccc2O)CC1)NC1CC1	MrgX1 PAM 8.1 | MrgX1 PAM conf inactive | HEK293 Ca flux inactive | HEK293 Ca counter inactive | HEK293 Ca cntr2 inactive
CCCCNC(=O)C1Cc2cc(S(=O)(=O)N3CCCCC3)ccc2N1C(C)=O (stereo not given)	none
O=C(/C=C/c1ccccc1)c1ccc2c(c1)OCO2	none
CC(=O)Nc1ccc(Nc2cc(C)nc3c(-c4ccc(Cl)cc4)cnn23)cc1	none
COc1ccc(C2C(C(=O)c3cccs3)=C(O)C(=O)N2CCN2CCOCC2)c(OC)c1 (stereo not given)	none
CCCCCCn1c(N2CCCC2)nc2c1c(=O)n(C)c(=O)n2C	MrgX1 PAM 7.7 | MrgX1 PAM conf inactive | HEK293 Ca flux inactive | HEK293 Ca counter inactive | HEK293 Ca cntr2 inactive
Cc1cccc(C(=O)N[C@H](C(=O)Nc2nccs2)C(C)C)c1	MrgX1 PAM 24.1 | MrgX1 PAM conf inactive | HEK293 Ca flux inactive | HEK293 Ca counter inactive | HEK293 Ca cntr2 inactive
Cc1ccccc1-c1noc(C(C)NC(=O)c2ccco2)n1 (stereo not given)	none
COc1cc(C=O)ccc1OCCOCCOc1ccc(Cl)cc1	none
Cc1cc(Nc2ccccc2)nc(NCc2ccccc2)n1	none
CNc1nc(Sc2ccccc2)cc(C(F)(F)F)n1	MrgX1 PAM 22 | MrgX1 PAM conf inactive | HEK293 Ca flux inactive | HEK293 Ca counter inactive | HEK293 Ca cntr2 inactive
